Laboratory results taken from ChEMBL document CHEMBL1133253, “Improved antibacterial activities of coumarin antibiotics bearing 5',5'-dialkylnoviose: biological activity of RU79115” (Bioorg Med Chem Lett, 2000).
Converted amounts (≈) assume the structure as drawn.

Key:
[1] = test system: Mus musculus; assay: Protective dose of orally administered compound against intraperitoneally-induced septicaemia model (Enterococci faecium D3HT7 strain ) in murine; format: functional; conditions: po, read-out: PD50
Summary of the method: (§1)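 PD50 was measured in a murine septicaemia model, with infection induced intraperitoneally with the named Gram-positive strain. Test compound was given orally and the PD50 was calculated by the probit method.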

[2] = test system: Enterococcus; assay: Minimum inhibitory concentration evaluated against enterococci species susceptible to vancomycin [26]*; format: functional
[3] = test system: pneumococci; assay: In vitro anti-streptococcal activity against pneumococci resistant to penicillin [29]* expressed as geometric mean; format: functional
[4] = test system: Staphylococcus aureus; assay: Tested for in vitro antibacterial activity against Staphylococcus aureus 011 HT3 phenotype; format: functional
[5] = test system: Mus musculus; assay: Protective dose of orally administered compound against intraperitoneally-induced septicaemia model (Staphylococcus aureus HT-17 strain) in murine; format: functional; conditions: po, read-out: PD50; summary of the method: as §1
[6] = test system: Streptococcus sp.; assay: In vitro anti-streptococcal activity against Streptococci species (viridans) [25]* expressed as geometric mean; format: functional
[7] = test system: Staphylococcus sp.; assay: Minimum inhibitory concentration evaluated against Staphylococcus species resistant to oxacillin [66]*; format: functional
Summary of the method: (§2)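 Two-fold agar dilution MIC, in µg/mL, against Staphylococcus panels grouped by resistance phenotype (oxacillin and/or ofloxacin resistant). Per-panel values are reported as the geometric mean and MIC90 across strains; the strain count per panel is given in brackets.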

[8] = test system: Mus musculus; assay: Protective dose of orally administered compound against intraperitoneally-induced septicaemia model (Staphylococcus aureus HT18) in murine; format: functional; conditions: po, read-out: PD50; summary of the method: as §1
[9] = test system: Staphylococcus sp.; assay: In vitro anti-staphylococcal activity against Staphylococcus species resistant to oxacillin and ofloxacin[47]* expressed as geometric mean; format: functional; summary of the method: as §2
[10] = test system: Mus musculus; assay: Protective dose of orally administered compound against intraperitoneally-induced septicaemia model (Streptococcus pneumoniae PW3 strain) in murine; conditions: po, read-out: PD50
[11] = Tested for bioavailability of the compound; format: ADME, organism-based; conditions: mouse, in vivo
Summary of the method: (§3)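 Mouse pharmacokinetics used 10 mg/kg given IV and PO. Tmax and Cmax (µg/ml) come from oral dosing, half-life is in hours, and oral bioavailability is F%.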

[12] = test system: Staphylococcus aureus; assay: Minimum inhibitory concentration of the orally administered compound evaluated against Staphylococcus aureus GR56 strain resistant to oxacillin in mice; format: functional
[13] = test system: Staphylococcus sp.; assay: In vitro anti-staphylococcal activity against Staphylococcus species resistant to ofloxacin [59]* expressed as geometric mean; format: functional; summary of the method: as §2
[14] = test system: Enterococcus; assay: Minimum inhibitory concentration evaluated against enterococci species resistant to vancomycin [65]*; format: functional
[15] = test system: Mus musculus; assay: Protective dose of orally administered compound against intraperitoneally-induced septicaemia model (vancomycin resistant Enterococci faecium D3HT12 strain ) in murine; format: functional; conditions: po, read-out: PD50
Summary of the method: (§4)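 Mice infected intraperitoneally to induce septicaemia, then given the compound by mouth. PD50 was calculated by the probit method.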

[16] = test system: Mus musculus; assay: Protective dose of orally administered compound against intraperitoneally-induced septicaemia model (Streptococcus agalactiae B1HT3 strain) in murine; conditions: po, read-out: PD50
[17] = test system: Enterococcus; assay: Minimum inhibitory concentration evaluated against enterococci species resistant to vancomycin and teicoplanin [17]*; format: functional
[18] = test system: Staphylococcus aureus; assay: Minimum inhibitory concentration of the orally administered compound evaluated against Staphylococcus aureus HT-17 strain in mice; format: functional
[19] = Tested for half life at the dose of 10 mg/kg when administered intravenously; format: ADME, organism-based; set-up: dose 10 mg/kg, route intravenous; conditions: mouse, in vivo, iv; summary of the method: as §3
[20] = test system: Enterococcus faecium; assay: Minimum inhibitory concentration of the orally administered compound evaluated against vancomycin resistant Enterococci faecium D3HM4 strain in mice; format: functional
[21] = test system: Streptococcus sp.; assay: Minimum inhibitory concentration evaluated against Streptococci species (viridans) [25]*; format: functional
[22] = test system: Staphylococcus aureus; assay: IC50 was determined for gyrase B of Staphylococcus aureus against novobiocin (0.5 mg/mL) as reference; IC50nov/IC50comp
[23] = test system: Staphylococcus sp.; assay: Minimum inhibitory concentration evaluated against Staphylococcus species resistant to oxacillin and ofloxacin [47]*; format: functional; summary of the method: as §2
[24] = test system: Enterococcus faecium; assay: Minimum inhibitory concentration of the orally administered compound evaluated against vancomycin resistant Enterococci faecium D3HT12 strain in mice; format: functional
[25] = Tested for Tmax value at the dose of 10 mg/kg when administered perorally in mouse; format: ADME, organism-based; set-up: dose 10 mg/kg, route oral; conditions: in vivo, po; summary of the method: as §3
[26] = test system: Staphylococcus sp.; assay: In vitro anti-staphylococcal activity against Staphylococcus species [91]* expressed as geometric mean; format: functional
Summary of the method: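 Two-fold agar-dilution MICs (µg/mL) were run on a panel of staphylococcal isolates and summarised as the geometric mean across strains.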

[27] = test system: Mus musculus; assay: Protective dose of orally administered compound against intraperitoneally-induced septicaemia model (vancomycin resistant Enterococci faecium D3HM3 strain ) in murine; format: functional; conditions: po, read-out: PD50; summary of the method: as §1
[28] = test system: Staphylococcus sp.; assay: Minimum inhibitory concentration evaluated against Staphylococcus species resistant to ofloxacin [59]*; format: functional; summary of the method: as §2
[29] = test system: Staphylococcus sp.; assay: In vitro anti-staphylococcal activity against Staphylococcus species resistant to oxacillin [66]* expressed as geometric mean; format: functional; summary of the method: as §2
[30] = test system: Staphylococcus aureus; assay: Minimum inhibitory concentration of the orally administered compound evaluated against Staphylococcus aureus GO3 strain in mice; format: functional
[31] = test system: Streptococcus pyogenes; assay: Minimum inhibitory concentration of the orally administered compound evaluated against Streptococcus pyogenes A1UC1 strain in mice
[32] = test system: Enterococcus faecium; assay: Tested for in vitro antibacterial activity against Enterococcus faecium 02D31P2 vancomycin teicoplanin erythromycin resistance phenotype; format: functional
[33] = test system: Enterococcus; assay: In vitro anti-enterococcal activity against enterococci species susceptible to vancomycin [26]* expressed as geometric mean; format: functional
[34] = Minimum inhibitory concentration evaluated against pneumococci resistant to penicillin [29]*; format: functional
[35] = test system: Streptococcus pyogenes; assay: Tested for in vitro antibacterial activity against Streptococcus pyogenes O2A1UC1 phenotype; format: functional
[36] = test system: Enterococcus faecium; assay: Minimum inhibitory concentration of the orally administered compound evaluated against vancomycin resistant Enterococci faecium D3HM3 strain in mice; format: functional
[37] = test system: Enterococcus faecium; assay: Minimum inhibitory concentration of the orally administered compound evaluated against Enterococci faecium D3HT7 strain in mice; format: functional
[38] = test system: Streptococcus sp.; assay: In vitro anti-streptococcal activity against Streptococci species [38]* expressed as geometric mean; format: functional
[39] = Tested for Cmax value at the dose of 10 mg/kg when administered perorally in mouse; format: ADME, organism-based; set-up: dose 10 mg/kg, route oral; conditions: in vivo, po; summary of the method: as §3
[40] = test system: Staphylococcus aureus; assay: Minimum inhibitory concentration of the orally administered compound evaluated against Staphylococcus aureus HT-18 strain in mice; format: functional
[41] = test system: Streptococcus sp.; assay: Minimum inhibitory concentration evaluated against Streptococci species [38]*; format: functional
[42] = Minimum inhibitory concentration of the orally administered compound evaluated against […] PW3 strain in mice; format: functional
[43] = test system: Enterococcus faecalis; assay: Minimum inhibitory concentration of the orally administered compound evaluated against Enterococci faecalis D2HT6 strain in mice; format: functional
[44] = test system: Mus musculus; assay: Protective dose of orally administered compound against intraperitoneally-induced septicaemia model (vancomycin resistant Enterococci faecium D3AP9 strain ) in murine; format: functional; conditions: po, read-out: PD50; summary of the method: as §1
[45] = test system: Enterococcus; assay: In vitro anti-enterococcal activity against enterococci species resistant to vancomycin and teicoplanin [17]* expressed as geometric mean; format: functional
[46] = test system: Staphylococcus aureus; assay: Tested for in vitro antibacterial activity against Staphylococcus aureus 011 HT1 novobiocin resistance phenotype; format: functional
[47] = test system: Enterococcus faecium; assay: Minimum inhibitory concentration of the orally administered compound evaluated against vancomycin resistant Enterococci faecium D3AP9 strain in mice; format: functional
[48] = test system: Mus musculus; assay: Protective dose of orally administered compound against intraperitoneally-induced septicaemia model (Staphylococcus aureus GR56 strain resistant to oxacillin) in murine; format: functional; conditions: po, read-out: PD50; summary of the method: as §1
[49] = test system: Mus musculus; assay: Protective dose of orally administered compound against intraperitoneally-induced septicaemia model (Streptococcus pyogenes A1UC1 strain) in murine; conditions: po, read-out: PD50
[50] = test system: Mus musculus; assay: Protective dose of orally administered compound against intraperitoneally-induced septicaemia model (vancomycin resistant Enterococci faecium D3HM4 strain ) in murine; format: functional; conditions: po, read-out: PD50; summary of the method: as §4
[51] = test system: Mus musculus; assay: Protective dose of orally administered compound against intraperitoneally-induced septicaemia model (Enterococci faecalis D2HT6 strain) in murine; format: functional; conditions: po, read-out: PD50; summary of the method: as §1
[52] = test system: Mus musculus; assay: Protective dose of orally administered compound against intraperitoneally-induced septicaemia model (Staphylococcus aureus GO3 strain) in murine; format: functional; conditions: po, read-out: PD50; summary of the method: as §1
[53] = test system: Staphylococcus epidermidis; assay: Tested for in vitro antibacterial activity against Staphylococcus epidermidis 012GO42 oxacillin resistance phenotype; format: functional
[54] = test system: Staphylococcus sp.; assay: Minimum inhibitory concentration evaluated against Staphylococcus species [91]*; format: functional; summary of the method: as §2

In the case of `C#CCONC(=O)O[C@H]1[C@@H](O)[C@H](Oc2ccc3c(=O)c(/C(C)=N/OC)c(O)oc3c2C)OC2(CCCC2)[C@@H]1OC`, the ED50 [1] is reported as 112 mg/kg, the MIC90 [2] is reported as 1.2 µg/mL (≈ 2.14 µM) and the GM [3] is reported as 0.12. For the same compound, the MIC [4] was under 0.04 µg/mL, the ED50 [5] was 2.8 mg/kg and the GM [6] was 0.59. The MIC90 [7] was 0.15 µg/mL (≈ 0.268 µM), the ED50 [8] was 5.6 mg/kg and the GM [9] was 0.081. For the same compound, the ED50 [10] was 8.5 mg/kg, the bioavailability [11] was 62% and the MIC [12] was 0.08 µg/mL (≈ 0.143 µM). For the same compound, the GM [13] was 0.082, the MIC90 [14] was 0.6 µg/mL (≈ 1.07 µM) and the ED50 [15] was 40 mg/kg. It also gave an ED50 [16] of 27.7 mg/kg, an MIC90 [17] of 0.3 µg/mL (≈ 0.535 µM) and an MIC [18] of 0.15 µg/mL (≈ 0.268 µM). The half-life [19] was 2.5 h, the MIC [20] was 0.6 µg/mL (≈ 1.07 µM) and the MIC90 [21] was 1.2 µg/mL (≈ 2.14 µM). The Ratio [22] was 2.6, the MIC90 [23] was 0.15 µg/mL (≈ 0.268 µM) and the MIC [24] was 0.15 µg/mL (≈ 0.268 µM). The Tmax [25] was 0.5 h, the GM [26] was 0.099 and the ED50 [27] was 32 mg/kg. It also gave an MIC90 [28] of 0.15 µg/mL (≈ 0.268 µM), a GM [29] of 0.097 and an MIC [30] of 0.3 µg/mL (≈ 0.535 µM). For the same compound, the MIC [31] was 0.15 µg/mL (≈ 0.268 µM), the MIC [32] was 0.15 µg/mL (≈ 0.268 µM) and the GM [33] was 0.26. The MIC90 [34] was 0.3 µg/mL (≈ 0.535 µM), the MIC [35] was 0.15 µg/mL (≈ 0.268 µM) and the MIC [36] was 0.08 µg/mL (≈ 0.143 µM). It also gave an MIC [37] of 0.15 µg/mL (≈ 0.268 µM), a GM [38] of 0.47 and a Cmax [39] of 5400 ng/mL. The MIC [40] was under 0.04 µg/mL, the MIC90 [41] was 1.2 µg/mL (≈ 2.14 µM) and the MIC [42] was 1.2 µg/mL (≈ 2.14 µM). For the same compound, the MIC [43] was 0.3 µg/mL (≈ 0.535 µM), the ED50 [44] was 44 mg/kg and the GM [45] was 0.16. It also gave an MIC [46] of 1.2 µg/mL (≈ 2.14 µM), an MIC [47] of 0.6 µg/mL (≈ 1.07 µM) and an ED50 [48] of 1 mg/kg. For the same compound, the ED50 [49] was 37.6 mg/kg, the ED50 [50] was 77 mg/kg and the ED50 [51] was 10 mg/kg. For the same compound, the ED50 [52] was 7.1 mg/kg, the MIC [53] was under 0.04 µg/mL and the MIC90 [54] was 0.15 µg/mL (≈ 0.268 µM).
